From PubChem BioAssay
Compounds with a hit are over-represented: about 4% of the library has one in this group of screens.
GRIN3A LBD mod – modulators (binders) of human NR3A ligand-binding domain. NR3A LBD differential scanning fluorimetry, Tm shift; 0% = protein alone, 100% = glycine-bound protein. Tm shift relative to glycine control, % at 25 µM. hit rate 2.5% among 340,000. AID 1259313;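 active = melting temperature shift of at least 10% of the positive control shift, at one fixed dose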
SENP1 FRET inh – inhibitors of human SENP1 SUMO protease catalytic domain; AID 624204; hit rate 0.21% among 360,000; inhibition, % at 10 µM; Q9P0U3; recombinant SENP1 catalytic domain, CyPet-SUMO1-YPet FRET cleavage;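 active = inhibition at least 30% at 10 µM, raw YFP signal under a set limit, fluorescence ratio 0.5 to 1.5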;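 also: 0% = enzyme with DMSO and 100% = no enzyme wells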
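system = hSENP1 catalytic domain, recombinant | reagent = SFCypet-SUMO1-SFYpet substrate at 25 nM | doses = one dose per compound, 10 µM, 0.5% DMSO | incubation = enzyme reaction for 50 min at room temperature, dark | measured by = FRET, CFP and YFP emission | controls = no-enzyme low, enzyme-DMSO high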
FAS TE block – FAS thioesterase (human) inhibition; P49327; recombinant FAS-TE, OMFH fluorogenic substrate, fluorescence endpoint; inhibition, % at 15 µM; hit rate 0.67% among 360,000; AID 602261;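 active = compounds whose normalised, plate-corrected inhibition of enzyme fluorescence in the single-dose primary screen is 50% or more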;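 also: 0% = DMSO with enzyme and 100% = substrate without enzyme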
iPSC survival up – hiPSC single-cell survival enhancement. ATPlite luminescence; 100% = ROCK inhibitor wells, 0% = DMSO. survival enhancement, % at 20 µM. hit rate 0.044% among 360,000; in the data active = survival enhancement above about 18%;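 also: cells exposed to compounds for 16 hours before the ATP read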
H9c2 protect – modulators protecting cardiomyocytes from myocardial damage; H9c2 cardiomyocytes, H2O2 injury protection, ATPLite, 2 h; protection from H2O2 cell death, % at 20 µM; hit rate 0.63% among 360,000;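 active = compounds giving at least 50% protection of heart cells from peroxide-induced death in the single-dose screen, raw or plate-pattern-corrected value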;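 also: 0% = DMSO wells with peroxide and 100% = DMSO wells without peroxide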
Arrestin-AP2 inh – inhibitors of human beta-arrestin and AP2 interaction | FITC-arrestin peptide / GST-AP2 beads, flow cytometry; AP2 beta2 appendage carries R879A mutation | AID 504490 | inhibition, % at 10 µM | hit rate 0.31% among 340,000;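 active = inhibition above a set limit, near 3 SD of compounds lacking own fluorescence, cut at about 54% in these data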;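 also: plate controls were DMSO wells for no effect and 5 µM unlabelled arrestin peptide for full effect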
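System: GST-AP2 R879A glutathione beads. Medium: PBS with 0.05% Tween 20 and 0.1% BSA. Also added: FITC-arrestin peptide, 50 nM. Incubation: 12 min plus 1 h, RT. Measured by: high-throughput flow cytometry of beads, ex 488, em 535 nm. Evaluation: percent drop in bead-associated FITC signal.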
* hit, by the source's call; · = no result given.

SMILES | GRIN3A LBD mod | SENP1 FRET inh | FAS TE block | iPSC survival up | H9c2 protect | Arrestin-AP2 inh
Oc1ccccc1C=NN=CC=Cc1ccccc1 | 1.3 | 22.6 | 0.1 | -0.7 | -10.5 | 7.2
O=C(/C=C\c1ccco1)Nc1nc(-c2ccc3ccccc3c2)cs1 | 24.6* | -3.5 | 17.6 | -0.8 | 6.2 | 3.6
COc1cc(/C=N/NC(=O)c2cccc(C)c2)ccc1OCC(=O)Nc1ccccc1 | 18.9* | 4.0 | 10.7 | -0.7 | 46.9 | 6.8
C[C@@]12C(=O)N(c3ccc(F)cc3)C(=O)N1[C@@H]1c3ccccc3OC[C@@H]1[C@H]2c1ccccc1 | 1.0 | 2.0 | 25.3 | -1.1 | 8.3 | -3.0
CCOC(=O)c1nn(-c2ccc(Cl)cc2)c2nnc(Cc3ccccc3)c(=O)n12 | 10.2* | 2.7 | 8.4 | 0.2 | 4.6 | 3.9
CCC12CC1(C(=O)OC)C(=O)N1CCc3c([nH]c4ccccc34)C12 (centres undefined) | · | -91.0 | -0.8 | -0.9 | -1.6 | ·
CS(=O)(=O)Nc1ccc(-c2ccc3nccn3c2)cc1 | · | -53.6 | -8.7 | 0.2 | 51.7* | ·
NC(=O)CC[C@H](NC(=O)OCc1ccccc1)C(=O)OCc1ccc(Cl)cc1 | -1.9 | 2.0 | -3.7 | 0.8 | -2.3 | 37.6
CN(C)c1ccc(NC(=O)/C=C/c2ccccc2Cl)cc1 | 30.6* | 5.6 | -5.7 | -3.7 | -8.1 | 24.1
Cc1cccc(NC(=O)c2cc(-c3cc(Cl)ccc3O)n[nH]2)c1 | 36.0* | -1.2 | -9.0 | -0.1 | -13.9 | -13.7
COc1ccc(OC)c(NS(=O)(=O)c2ccc(NC(=O)c3ccc(NS(C)(=O)=O)cc3)cc2)c1 | 20.7* | 0.3 | -1.9 | 4.5 | 12.7 | 7.3
Oc1ccc(-c2cccc(-c3ccc(O)cc3)n2)cc1 | 14.0* | 0.5 | 6.4 | 4.0 | -1.5 | 22.8
CCN1C(=O)[C@H]2[C@@H](c3ccc(C)cc3)N3C(=O)N(c4ccc(OC)cc4)C(=O)[C@@]3(Cc3ccc(Cl)cc3)[C@H]2C1=O | 0.6 | 1.6 | 19.5 | -1.6 | -0.5 | 0.3
Cc1ccc(NC(=O)c2cc(-c3ccccc3O)n[nH]2)cc1Cl | 26.2* | 0.3 | -5.4 | -0.1 | 13.6 | -11.2
O=c1[nH]c(CN2CCN(c3ncccn3)CC2)nc2c(Br)cc(Br)cc12 | -2.3 | -14.2 | 11.3 | -0.4 | 31.2 | 21.6
COc1cccc(C(C)(O)c2nc(-c3ccc(N(C)C)cc3)cs2)c1 (centres undefined) | · | 6.2 | 10.8 | -2.2 | -9.6 | ·
O=c1[nH]ccc2c(O)cccc12 | 0.6 | -1.6 | -2.6 | 6.1 | 90.2* | -1.3
Cc1sc2ncnc(N/N=C/c3ccccc3O)c2c1C | 2.4 | 5.2 | 11.9 | -1.4 | 53.7* | 14.7
N#Cc1ccc(NC(=O)Nc2ccc(Oc3ccc(NC(=O)Nc4ccc(C#N)cc4)cc3)cc2)cc1 | 32.3* | 1.5 | 21.3 | -0.6 | -20.4 | -19.0
Cc1cc2nc(-c3ccc(SCC(=O)Nc4ccc(S(=O)(=O)N5CCCC5)cc4)nc3)[nH]c2cc1C | 21.3* | -33.8 | 6.3 | -2.2 | -11.7 | 11.8
CCn1c(C)cc(/C=C2/SC(=S)N(CC(=O)O)C2=O)c1C | 0.3 | -38.3 | -5.4 | 2.2 | -20.5 | 14.2
Cc1ccccc1C1N=C2Oc3ccccc3C=C2C(=O)N1 (centres undefined) | · | -41.5 | -6.9 | 0.1 | -2.3 | ·
Cc1ccccc1-c1csc(C(O)c2cccnc2)n1 (centres undefined) | · | -1.8 | -4.1 | 3.8 | -4.1 | ·
CC(C)n1cc(/C=N\NC(=O)c2cc3c(ccc4ccccc43)o2)c2ccccc21 | -1.7 | -10.2 | 28.1 | 4.7 | 9.0 | 7.1
Cc1ccccc1OCC(O)Cn1c(Br)nc2c1c(=O)[nH]c(=O)n2C (centres undefined) | 0.5 | 0.5 | -5.5 | -0.7 | 40.8 | 29.6
SMILES | GRIN3A LBD mod | SENP1 FRET inh | FAS TE block | iPSC survival up | H9c2 protect | Arrestin-AP2 inh
O=C(NC1CCCC1)C(C1CC1)n1c(-c2ccncc2)nc2ccccc21 (centres undefined) | · | 1.2 | · | · | · | ·
O=C(COc1ccccc1)Nc1nc(-c2cccnc2)cs1 | 2.7 | -13.9 | -3.6 | -0.5 | 16.5 | -3.7
CCc1ccc(-c2cc(C)no2)cc1S(=O)(=O)Nc1cc(C)on1 | 31.3* | -0.2 | -4.2 | 0.0 | 2.3 | 1.2
O=c1[nH]c(-c2ccccc2)cs1 | 11.5* | 3.7 | -5.7 | -1.9 | 0.9 | 6.7
COC(=O)[C@]12CCCCC=C1N(CCC1=CCCCC1)C(=O)[C@H](CC(=O)N1CCC(c3ccccc3)CC1)C2 | · | 1.1 | 14.4 | 0.5 | · | ·
COc1cccc(C(=O)Nc2ccc(NC(=O)c3cc4ccccc4o3)c(OC)c2)c1 | 23.3* | -22.9 | 0.5 | -0.2 | -0.1 | -5.6
O=C(Nc1ccc(Cl)cc1)Nc1cccnc1 | 12.7* | 3.0 | -7.4 | -2.0 | -14.1 | 22.9
N#Cc1c(Cl)nc(-c2ccncc2)nc1-c1ccccc1 | 10.6* | 3.4 | -1.3 | 1.1 | 0.5 | 12.3
O=C(CSc1nc(-c2ccc(Cl)cc2)[nH]c(=O)n1)Nc1cccc(Cl)c1 | 12.1* | 1.9 | 43.9 | -0.4 | 6.4 | -1.7
COCCNc1nc2cc(-c3cccc(Cl)c3)sc2c(=O)n1C | · | 2.2 | 7.9 | 4.4 | 0.1 | ·
O=C1C(Cc2ccccc2)Nc2ncnc(N3CCc4ccccc4C3)c2N1Cc1ccc(Cl)cc1 (centres undefined) | -29.8 | -28.8 | 55.4* | 3.7 | 6.8 | -4.1
COCCn1ccc2c(OCC(=O)Nc3ccccc3OC)cccc2c1=O | 0.5 | 0.5 | -1.3 | -0.2 | 53.8* | -1.2
Cc1ccc(/C=C/C(=O)N2CCN(c3cccc(C(F)(F)F)c3)CC2)cc1 | 20.7* | 2.8 | 13.3 | 1.5 | -15.1 | 2.5
COCCCN=Cc1c(C)[nH]n(-c2ccc(Br)c(C)c2)c1=O | 66.1* | 2.0 | 0.7 | -0.5 | 0.5 | 3.5
CCN1C(=O)[C@H]2[C@@H](c3ccc(C)cc3)N3C(=O)N(c4ccc(C)cc4)C(=O)[C@@]3(Cc3ccccc3)[C@H]2C1=O | -0.6 | 3.1 | 12.6 | 2.1 | -1.8 | 6.0
CCCCOC(=O)c1ccc(NC(=O)Nc2ccc(OC)c(OC)c2)cc1 | 19.0* | 1.8 | 18.3 | -1.4 | 6.6 | -0.8
COc1ccc(C)cc1NC(=O)c1ccc(NS(=O)(=O)c2cccs2)cc1 | -6.3 | 0.2 | 6.0 | -0.7 | -2.1 | -6.3
Cc1nn(Cc2ccccc2)c(C)c1/C=N/NC(=O)CNc1cccc(C(F)(F)F)c1 | 13.1* | 0.3 | 12.4 | -1.7 | -10.0 | 24.9
Cc1ccc2oc(C(=O)NCc3ccc(S(N)(=O)=O)cc3)cc(=O)c2c1 | -1.1 | -0.4 | -1.6 | 2.3 | 3.7 | 0.3
Cc1cc(S(=O)(=O)N(Cc2ccc(F)cc2)CC2CCCO2)ccc1-n1cnnn1 (centres undefined) | 1.6 | 0.9 | 12.6 | -1.3 | -0.8 | -1.8
CCOc1ccc(S(=O)(=O)NCCC(=O)NCCOc2ccccc2)cc1 | 65.0* | 0.2 | 5.0 | 2.8 | -2.0 | 11.5
